Assay results collected from several papers.
Lines come from different studies, so protocols differ.
Cell line: HepG2
Observed: cell growth or viability

Structure (SMILES) | technique | time | CC50
O=C1C(NCCc2ccc(O)cc2)=CC2=NCCc3c[nH]c1c32 | MTT | 72 h | 4 µM
CCCCCCNC[C@H](O)c1cc(Cl)cc2c1-c1ccc(Cl)cc1C2 |  | 48 h | 4.8 µM
COCC(=O)N1CCC[C@@H](C(=O)NCc2nc(-c3ccccc3)cs2)C1 | ATP luminescence | 96 h | > 50 µM
CCCCCCCCNC[C@@H](O)c1cc(Cl)cc2c1-c1ccc(Cl)cc1C2 |  | 48 h | 9 µM
COCC(=O)N1CCC[C@H](C(=O)NCc2nc(-c3ccc(C)cc3)cs2)C1 | ATP luminescence | 96 h | > 50 µM
CCCCCCCNCC(O)c1cc(Cl)cc2c1-c1ccc(Cl)cc1C2 (racemic) |  | 48 h | 5.7 µM
COCC(=O)N1CCC[C@H](C(=O)NCc2nc(-c3ccc(C#N)cc3)cs2)C1 | ATP luminescence | 96 h | > 50 µM
NC1=CC2=NCCc3c[nH]c(c32)C1=O | MTT | 72 h | 0.1 µM
O[C@@H](CN[C@@H](COCC1CC1)Cc1ccccc1)c1cc(Cl)cc2c1-c1ccc(Cl)cc1C2 |  | 48 h | 19.9 µM
Cn1cc2c3c1C(=O)C(NCCc1ccc(O)cc1)=CC3=NCC2 | MTT | 72 h | 1 µM
CCOCC(=O)N1CCC[C@H](C(=O)NCc2nc(-c3ccccc3)cs2)C1 | ATP luminescence | 96 h | > 50 µM
COC1=CC2=[N+](C)CCc3c[nH]c(c32)C1=O | MTT | 72 h | 12.5 µM
CCCCCNC[C@@H](O)c1cc(Cl)cc2c1-c1ccc(Cl)cc1C2 |  | 48 h | 6 µM
COC(CNC1=CC2=NCCc3c[nH]c(c32)C1=O)c1c[nH]c2ccccc12 (stereo not drawn) | MTT | 72 h | 20 µM
Cn1nc2c(=O)n(C3CC3)cnc2c1[C@](O)(c1cnc(C(F)(F)F)c(Cl)c1)C(F)(F)F | ATP luminescence |  | > 50 µM
